Experimental data published in the EternaBench riboswitch data.

System: MS2 coat protein
Assay: apparent Kd, MS2 coat protein; higher = weaker binding; RNA-MaP array; FMN 200 µM where present
Procedure, shortened: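 The apparent Kd comes from binding curves fitted cluster by cluster, filtered, and summarised as a median. Those curves followed SNAP-549-labelled MS2 coat protein from 0.7 or 1.5 nM, doubling to 3 µM, on Illumina sequencing-chip clusters where stalled E. coli RNA polymerase had transcribed the designs, without and then with constant ligand. The buffer was 100 mM Tris-HCl pH 7.5, 80 mM KCl, 4 mM MgCl2, BSA, DTT, yeast tRNA and Tween-20, and green signal was normalised to red-channel RNA signal and control-cluster median Fmax.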

[1] = designed as: OFF switch for flavin mononucleotide, no ligand
[2] = ligand present: flavin mononucleotide, designed as: OFF switch for flavin mononucleotide
[3] = designed as: ON switch for flavin mononucleotide, no ligand
[4] = ligand present: flavin mononucleotide, designed as: ON switch for flavin mononucleotide

## GUCUUCCUAGGAUAUACAUGAGGAUCACCCAUGUACAGUUUCGUCUAGGGAUACUCGCGUAGAAGGAGGUGGAU
[1]
  apparent Kd: 20.8 nM
[2]
  apparent Kd: 26.5 nM

## GUCUUCCUAGGAUAUACAUGAGGAUCACCCAUGUACAGUUUCGUCUUGGGAUACUCGCGUAGAAGGAGGUGGAU
[1]
  apparent Kd: 31.9 nM
[2]
  apparent Kd: 23.4 nM

## GUGAAGAUAGCAGGAUAUAUAUUUCCUACAUGAGGAUCACCCAUGUAGGUGAUCAGCCGAGUAAAGUAGAAGGGCUAUCUUUAC
[3]
  apparent Kd: 16.1 nM
[4]
  apparent Kd: 10.7 nM

## GUGACUUAUAGAGGAUAUUGACAUGAGGAUCACCCAUGUAUUUGGGAGUGUUCACUGAAUUCUUACGAGAAGGCUAUAAGACAC
[1]
  apparent Kd: 229 nM
[2]
  apparent Kd: 224 nM

## GUGAGGUCAGGAUAUGCAUGGCGGGACUUGCGUCGUGGCGUGCAGAAGGGACAUGAGGAUCACCCAUGUGGAGG
[1]
  apparent Kd: 225 nM
[2]
  apparent Kd: 302 nM

## GUGAUCGACAUGAGGAUCACCCAUGUGGAUUCGUUGAGCGGCAGAAGGCGAUGUAGAAAAGAACUCGAGGAUAUGCACGUGUCA
[3]
  apparent Kd: 7.22 nM
[4]
  apparent Kd: 6.76 nM

## GUGCAAUGAGGAUAUACGUUGGUGGGCAUCUGUGUGCUCCUACAUGAGGAUCACCCAUGUAGAAGGCAUGUCAC
[1]
  apparent Kd: 12.5 nM
[2]
  apparent Kd: 15.8 nM

## GUGCACAUUCGAGGAUAUCGGAGAGGACUCCUUCGAGAAGGCGAUUCGUGCCGUGUUAUUCUGGACAUGAGGAUCACCCAUGUG
[3]
  apparent Kd: 45 nM
[4]
  apparent Kd: 28.7 nM

## GUGCAUUACGAGAAGGCGUACUGGUGAAUAUAAAACGACAAAGGUACAUGAGGAUCACCCAUGUACGAGGAUAUCGGUUUGGCU
[1]
  apparent Kd: 9.74 nM
[2]
  apparent Kd: 29.8 nM

## GUGCAUUCGUAGAAGGGUGACAUGAGGAUCACCCAUGUGCGCUGGGCUCAGGAUGCCUCAGCGCCACAGGAUAUACGAAGCACC
[3]
  apparent Kd: 97.6 nM
[4]
  apparent Kd: 35.1 nM

## GUGCCUUGGAAGAAGGCCGUAUGCAAAGCAUACGGAGGAUAUUCAUACCGGAAACGGACAUGAGGAUCACCCAUGUGGCACAAA
[3]
  apparent Kd: 13 nM
[4]
  apparent Kd: 6.24 nM

## GUGCCUUGGGAGAAGGCAGUAUGCAAAGCAUUCUGAGGAUAUUCAUACCGGAAACGGACAUGAGGAUCACCCAUGUGGCACAAA
[3]
  apparent Kd: 1210 nM
[4]
  apparent Kd: 64.6 nM

## GUGCCUUGGGAGAAGGCCGUAUGCAAAGCAUACGGAGGAUAUCCAUACCGGAAACGGACAUGAGGAUCACCCAUGUGGCACAAA
[3]
  apparent Kd: 15.1 nM
[4]
  apparent Kd: 6.03 nM

## GUGCGGUAGGAGAAGGACAGAGGCUUCAUUACAUACAUGAGGAUCACCCAUGUAGGAUAUCCUACCUCACGCGGCCUCCUCCUG
[1]
  apparent Kd: 8.48 nM
[2]
  apparent Kd: 31.8 nM

## GUGGAACAUGAGGAUCACCCAUGUGAGGAUAUAGGUUUUUGGGAAAAACUAGGAGAAACUAGAAGGCGCAAGAA
[1]
  apparent Kd: 29.4 nM
[2]
  apparent Kd: 27.6 nM

## GUGGCGACGUAGAAGGGUGACAUGAGGAUCACCCAUGUGCCGAUAUUUCUCGAGAUAUGUCGGCCACAGGAUAUACGUGCCAUC
[3]
  apparent Kd: 40.1 nM
[4]
  apparent Kd: 56 nM

## GUGGCUAGUGCAGGAUAUUGGCGCGUGUAGUGUCGAGAAGGGCACAUGAGGAUCACCCAUGUGAUCAAUCACUGCUAAGGUCGC
[1]
  apparent Kd: 6.98 nM
[2]
  apparent Kd: 7.69 nM

## GUGGGACAUGAGGAUCACCCAUGUGGGAGGGAACGAGGAUAUGUGAGGAGCGAGAAGUGAACAGAAGGCGUGGUUG
[3]
  apparent Kd: 82.8 nM
[4]
  apparent Kd: 51.4 nM

## GUGGUACAUGAGGAUCACCCAUGUUAGGAUAUCGCGUGAGGUUUUACUUCCGCGCGCGCGAGAAGGGACGUCUU
[1]
  apparent Kd: 26.8 nM
[2]
  apparent Kd: 22.8 nM

## GUGGUCAGACAUGAGGAUCACCCAUGUGGAAUAAAUAACAGACAGGAUAUUAAAUAUAGGAUAUAUAAGAAGGGUCGAUUGGUG
[3]
  apparent Kd: 91.1 nM
[4]
  apparent Kd: 91.6 nM

## GUGGUCAGACAUGAGGAUCACCCAUGUGGAAUAAAUAAGGACUAGGAUAUGGAAUAUAGGAUAUACCAGAAGGAGUGGUUGGUG
[3]
  apparent Kd: 56.4 nM
[4]
  apparent Kd: 60 nM

## GUGGUCAGACAUGAGGAUCACCCAUGUGGAAUAAAUAAGGGACAGGAUAUUUAAUAUAGGAUAUAGAAGAAGGGUUGGUUGGUG
[3]
  apparent Kd: 106 nM
[4]
  apparent Kd: 138 nM

## GUGGUUGUCGUAGGAUAUGUAGGAUAUUCCUACAUGAGGAUCACCCAUGUUCGCAUGGAAGAAGGACAGAAGGACGAUGACCAU
[3]
  apparent Kd: 1020 nM
[4]
  apparent Kd: 10.7 nM

## GUGUACAGAGGAUAUACAGGAGCAUGGAAACAUGCAACCUCACAUGAGGAUCACCCAUGUAGAAGGCUGUACAC
[1]
  apparent Kd: 154 nM
[2]
  apparent Kd: 81.3 nM

## GUGUACAGAGGAUAUACAGGAGCUAGGAAACUAGCAACUUCACAUGAGGAUCACCCAUGUAGAAGGCUGUACAC
[1]
  apparent Kd: 15.3 nM
[2]
  apparent Kd: 49.7 nM

## GUGUACAGAGGAUAUACUGGAGCAUGGAAACAUGCAACUUCACAUGAGGAUCACCCAUGUAGAAGGCUGUACAC
[1]
  apparent Kd: 17.6 nM
[2]
  apparent Kd: 68.4 nM

## GUGUACAGAGGAUAUAUAUGAGCAUGGAAACAUGCAACUUCACAUGAGGAUCACCCAUGUAGAAGGCUGUACAC
[1]
  apparent Kd: 14.2 nM
[2]
  apparent Kd: 14.3 nM

## GUGUACAGAGGAUAUAUAUGGGCAUGGAAACAUGCAACUUCACAUGAGGAUCACCCAUGUAGAAGGCUGUACAC
[1]
  apparent Kd: 27.3 nM
[2]
  apparent Kd: 182 nM

## GUGUACGGAGGAUAUAUGUGGGCAGCAUACGCUGCAGCUUCACAUGAGGAUCACCCAUGUAGAAGGCUGUACAC
[1]
  apparent Kd: 28.7 nM
[2]
  apparent Kd: 169 nM

## GUGUACGGAGGAUAUGCUGGAAUCUAGCGAAGCUAGGUUCCACAUGAGGAUCACCCAUGUAGAAGGCUGUACAC
[1]
  apparent Kd: 24.8 nM
[2]
  apparent Kd: 14.2 nM

## GUUAUAAAGGUAGGAUAUAGUAUUAUAAUUAAAUUAGAAGGAUCUCACAUGAGGAUCACCCAUGUAAGAGGAUCACCCAUGUAG
[1]
  apparent Kd: 20.7 nM
[2]
  apparent Kd: 15.9 nM

## GUUAUGUCAGGAUAUGCUUAUGAUGAGUGCUCAGACAUGAUGCAGAAGGGACAUGAGGAUCACCCAUGUACUGA
[1]
  apparent Kd: 25.4 nM
[2]
  apparent Kd: 63.9 nM

## GUUAUUUAUGUAGGAUAUGCGAGGCGAGCCUAAGCAGAAGGACAUGAGGAUCACCCAUGUAUUGCGGUUUGCGUUCAGAUCGCU
[1]
  apparent Kd: 21.1 nM
[2]
  apparent Kd: 37.8 nM

## GUUGUGUGAGGAUAUGCCUGGCCGUGUGGCCGGAUUGGGUGGCAGAAGGUACAUGAGGAUCACCCAUGUACGGG
[1]
  apparent Kd: 90.6 nM
[2]
  apparent Kd: 70 nM

## GUUGUUACUGAGGAUAUUAUUUUAUUCGAUUGAUAAGAAGGCAGUACAUGAGGAUCACCCAUGUGGGUAGUUUG
[1]
  apparent Kd: 355 nM
[2]
  apparent Kd: 586 nM

## GUUGUUUCUGAGGAUAUUAUUUUAUUCGAUUGAUAAGAAGGCAGUACAUGAGGAUCACCCAUGUGGGUUGUUUG
[1]
  apparent Kd: 60.6 nM
[2]
  apparent Kd: 122 nM

## GUUGUUUCUGAGGAUAUUAUUUUUUUCGAUUGAUAAGAAGGCAGUACAUGAGGAUCACCCAUGUGGGUUGUCUG
[1]
  apparent Kd: 37.2 nM
[2]
  apparent Kd: 150 nM

## GUUUACGCAUGAGGAUAUGCUCGCAUUUCAAGAGCAGAAGGUAUGUCUUUAGACAUGAGGAUCACCCAUGUAUUUAUCAUUGUA
[3]
  apparent Kd: 187 nM
[4]
  apparent Kd: 29.9 nM

## GUUUACGCGGAAGGAUAUACAUUUGACAUCUUGAUGCGCGCAAUACUCACAUGAGGAUCACCCAUGUAGAAGGUCUGCGAAAGA
[1]
  apparent Kd: 15.1 nM
[2]
  apparent Kd: 24.9 nM

## GUUUAGUGAGGAUAUGUGGCAUCGAUCGAGCGCGGUCGGCUACAGAAGGCACAUGAGGAUCACCCAUGUUUCUC
[1]
  apparent Kd: 39.5 nM
[2]
  apparent Kd: 413 nM

## GUUUAGUGAGGAUAUGUGGCUUCGAUCGUGAGAUCGAGGCUACAGAAGGCACAUGAGGAUCACCCAUGUUCCUU
[1]
  apparent Kd: 14.4 nM
[2]
  apparent Kd: 51.6 nM

## GUUUCCAGAGGAUAUGCGAGGGUGUACCUCUAACAGCUCAAACAUGAGGAUCACCCAUGUAGAAGGCUGAUCAU
[1]
  apparent Kd: 19.8 nM
[2]
  apparent Kd: 18.2 nM

## GUUUCGGGAGGAUAUGCGUGGAUUGUUCUCGUAUGGUGUCUACAUGAGGAUCACCCAUGUAGAAGGUCUGGAGC
[1]
  apparent Kd: 18 nM
[2]
  apparent Kd: 38.6 nM

## GUUUUCACAUGAGGAUAUGCUCGCAUUUCAAGAGCAGAAGGUAUGUCUUUAGACAUGAGGAUCACCCAUGUAUUUAUCAUUGAA
[3]
  apparent Kd: 91.1 nM
[4]
  apparent Kd: 28.4 nM

## GUUUUUCCUCAUGUACAUGAGGAACAUGAGGAUCACCCAUGUAGAAGGAAUUCCCUUAAAUUAAGUUAGGAUAUACAUAUAUUU
[1]
  apparent Kd: 107 nM
[2]
  apparent Kd: 77.4 nM

## GUUUUUUGUCAUGUACAUGAGGAACAUGAGGAUCACCCAUGUAGAAGGAAUUUUUUUAAGUUUAGUUAGGAUAUACAUAUAUUA
[1]
  apparent Kd: 49 nM
[2]
  apparent Kd: 24.7 nM

## UAAAAGACUAGCAACUAUCUCCACAUGAGGAUCACCCAUGUCUAGGAUAUGAGCAGCAAAGCUGCUUAGAAGGAGACGCUAGUC
[1]
  apparent Kd: 6.67 nM
[2]
  apparent Kd: 6.88 nM

## UAAAAGACUAGCAUUCUAAAGAUCACAUGAGGAUCACCCAUGUAGGAUAUGAGCAGAAAAUCUGCUCAGAAGGACAUGCUAGUC
[1]
  apparent Kd: 5.51 nM
[2]
  apparent Kd: 6.02 nM

## UAAAGUGUGGAGGAUAUGGACCGCGCUAGUGGUCCAGAAGGUCAAACAUGAGGAUCACCCAUGUCCCGUGAUUA
[1]
  apparent Kd: 54.5 nM
[2]
  apparent Kd: 67.7 nM

## UAAAUAAGUGUGAGGAUAUGCUGGUCCUUGGAUCAGCAGAAGGCACAUGAGGAUCACCCAUGUAAUAUAUUUAU
[1]
  apparent Kd: 85.2 nM
[2]
  apparent Kd: 316 nM

## UAAAUACAUGAGGAUCACCCAUGUCAGGAUAUAUUACGCCCGCCAAGCGAGCGCGUCUAUAGAAGGGACGGUGA
[1]
  apparent Kd: 33.3 nM
[2]
  apparent Kd: 33.2 nM

## UAAAUACAUGAGGAUCACCCAUGUGAGGAUAUCCGAUGAUUCGGAGAAAGGACCCGUUGGAGAAGGCAUAGGGC
[1]
  apparent Kd: 27.1 nM
[2]
  apparent Kd: 21 nM

## UAAAUUUUGUAAGGAUAUACACGAGAUUCAAGUGUAGAAGGUACUUACAUGAGGAUCACCCAUGUAUACAUGGAUCAUAGAUAU
[3]
  apparent Kd: 305 nM
[4]
  apparent Kd: 63.9 nM

## UAACAUGUCCGAGGAUAUCUGGAAACAUUUUCAAGAGAAGGCGGACAUGAGGAUCACCCAUGUCUCUCCUCAUCAAAUCCAAGU
[1]
  apparent Kd: 8.9 nM
[2]
  apparent Kd: 42.3 nM

## UAAGUACAUGAGGAUCACCCAUGUUGGAAUAGAGCAGGAUAUGUGCAGAGGGAAAUAAAAACAGAAGGGCUAAGAA
[3]
  apparent Kd: 45.3 nM
[4]
  apparent Kd: 28.6 nM

## UAAGUUGAGGAGAAGGGAGCACAUGAGGAUCACCCAUGUGGUUCUUUGUGCUCAGGAUAUCCAUGGAGCUCCAACGCGUUCCCG
[1]
  apparent Kd: 63.1 nM
[2]
  apparent Kd: 10.3 nM
